Experimental data taken from ChEMBL document CHEMBL4706664, “Rational drug design of 6-substituted 4-anilino-2-phenylpyrimidines for exploration of novel ABCG2 binding site” (Eur J Med Chem, 2021).

Molecular target: ATP-dependent translocase ABCB1 (Homo sapiens, UniProt P08183)
Assay: Inhibition of ABCB1 (unknown origin) expressed in human A2780 ADR cells assessed as reduction in calcein AM efflux preincubated for 30 mins followed by calcein AM addition and measured at 60 secs interval for 1 hr by fluorescence assay
Format: cell-based
Conditions: read-out: IC50
How it was run: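 Calcein AM accumulation in A2780/ADR cells (30,000/well, Krebs-HEPES buffer pH 7.4). Cells preincubated with compound 30 min at 37 °C, 5% CO2. Then 20 µL of 3.125 µM calcein AM added. Fluorescence (ex 485/em 520 nm) read every 60 s for 1 h. […] Screening at 10 µM.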

Chain of ATP-dependent translocase ABCB1 (P08183 whole entry): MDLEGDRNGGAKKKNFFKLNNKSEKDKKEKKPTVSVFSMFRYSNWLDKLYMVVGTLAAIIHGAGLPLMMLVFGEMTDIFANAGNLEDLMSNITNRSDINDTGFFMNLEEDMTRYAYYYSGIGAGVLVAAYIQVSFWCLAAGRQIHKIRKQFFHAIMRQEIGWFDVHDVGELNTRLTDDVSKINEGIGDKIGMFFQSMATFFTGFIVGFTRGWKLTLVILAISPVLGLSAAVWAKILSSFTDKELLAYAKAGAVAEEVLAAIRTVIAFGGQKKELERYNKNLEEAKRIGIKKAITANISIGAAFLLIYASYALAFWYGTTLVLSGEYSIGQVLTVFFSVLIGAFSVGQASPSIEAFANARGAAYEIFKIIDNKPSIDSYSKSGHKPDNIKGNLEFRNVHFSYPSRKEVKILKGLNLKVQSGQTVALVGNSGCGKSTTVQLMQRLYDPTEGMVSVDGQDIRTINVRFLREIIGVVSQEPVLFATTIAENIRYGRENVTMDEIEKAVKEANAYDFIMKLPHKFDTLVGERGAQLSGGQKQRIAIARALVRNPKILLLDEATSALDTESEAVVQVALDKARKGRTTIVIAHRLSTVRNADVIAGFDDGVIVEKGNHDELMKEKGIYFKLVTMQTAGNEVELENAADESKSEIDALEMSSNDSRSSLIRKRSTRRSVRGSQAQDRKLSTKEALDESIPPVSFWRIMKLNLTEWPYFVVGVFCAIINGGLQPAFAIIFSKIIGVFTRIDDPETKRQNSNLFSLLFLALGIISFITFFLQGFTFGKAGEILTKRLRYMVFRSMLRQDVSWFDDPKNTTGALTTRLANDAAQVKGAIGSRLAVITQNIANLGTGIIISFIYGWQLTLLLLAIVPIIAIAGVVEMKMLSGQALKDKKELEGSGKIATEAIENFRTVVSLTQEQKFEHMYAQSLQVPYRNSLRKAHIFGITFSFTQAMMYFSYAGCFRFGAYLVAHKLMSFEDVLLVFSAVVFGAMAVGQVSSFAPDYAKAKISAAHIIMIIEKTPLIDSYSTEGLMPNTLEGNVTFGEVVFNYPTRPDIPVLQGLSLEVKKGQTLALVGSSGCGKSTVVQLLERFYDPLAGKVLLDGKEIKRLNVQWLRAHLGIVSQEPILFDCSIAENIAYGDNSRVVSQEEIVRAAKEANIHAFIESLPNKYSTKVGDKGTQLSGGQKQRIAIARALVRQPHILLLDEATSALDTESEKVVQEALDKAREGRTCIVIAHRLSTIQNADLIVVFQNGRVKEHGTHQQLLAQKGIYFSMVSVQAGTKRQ

SMILES	IC50 [µM]
N#Cc1ccc(Nc2cc(Nc3ccccc3)nc(-c3ccccc3)n2)cc1	5.38
N#Cc1ccc(Nc2cc(NCc3ccncc3)nc(-c3ccccc3)n2)cc1	4.26
N#Cc1ccc(Nc2cc(Nc3ccccc3O)nc(-c3ccccc3)n2)cc1	2.98
N#Cc1ccc(Nc2cc(NCc3ccccc3)nc(-c3ccccc3)n2)cc1	4.47

Continued, values first:

IC50 [µM]	SMILES
6.42	CC(C)Nc1cc(Nc2ccc(C#N)cc2)nc(-c2ccccc2)n1
6.62	CCCCNc1cc(Nc2ccc(C#N)cc2)nc(-c2ccccc2)n1
5.9	CCCNc1cc(Nc2ccc(C#N)cc2)nc(-c2ccccc2)n1

System: not listed separately
Assay: Cytotoxicity against ABCC1 over expressing human NCI-H69AR cells assessed as reduction in cell viability measured after 72 hrs by MTT assay
Format: ADME, cell-based
Conditions: ABCC1 overexpressing NCI-H69AR cells
How it was run: (§1)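 MTT cell viability. Compound dilution series prepared in culture medium at 3.16 µM to 1 mM (dilution stock; added 20 µL to 180 µL cells). Seeding per well: MDCK II and MDCK II BCRP 2000, A2780 and A2780/ADR 8000, H69AR 20,000. Incubated 72 h, 37 °C, 5% CO2. MTT 5 mg/mL added for 60 min, formazan dissolved in DMSO, absorbance 570 nm (690 nm background). Medium = 100%, 10% DMSO = 0% viability. GI50 by four-parameter logistic fit. Mean ± SEM of at least three independent experiments.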

SMILES	GI50 at 72 h [µM]
CC(C)Nc1cc(Nc2ccc(C#N)cc2)nc(-c2ccccc2)n1	21.4
CCCNc1cc(Nc2ccc(C#N)cc2)nc(-c2ccccc2)n1	23

Molecular target: ABCC1 (Homo sapiens, UniProt P33527)
Assay: Inhibition of ABCC1 (unknown origin) expressed in human NCI-H69AR cells assessed as reduction in calcein AM efflux at 10 uM preincubated for 30 mins followed by calcein AM addition and measured at 60 secs interval for 1 hr by fluorescence assay relative to control
Format: cell-based
Conditions: NCI-H69AR cells expressing ABCC1, probe calcein AM, time 90 min

Chain of ABCC1 (P33527 whole entry): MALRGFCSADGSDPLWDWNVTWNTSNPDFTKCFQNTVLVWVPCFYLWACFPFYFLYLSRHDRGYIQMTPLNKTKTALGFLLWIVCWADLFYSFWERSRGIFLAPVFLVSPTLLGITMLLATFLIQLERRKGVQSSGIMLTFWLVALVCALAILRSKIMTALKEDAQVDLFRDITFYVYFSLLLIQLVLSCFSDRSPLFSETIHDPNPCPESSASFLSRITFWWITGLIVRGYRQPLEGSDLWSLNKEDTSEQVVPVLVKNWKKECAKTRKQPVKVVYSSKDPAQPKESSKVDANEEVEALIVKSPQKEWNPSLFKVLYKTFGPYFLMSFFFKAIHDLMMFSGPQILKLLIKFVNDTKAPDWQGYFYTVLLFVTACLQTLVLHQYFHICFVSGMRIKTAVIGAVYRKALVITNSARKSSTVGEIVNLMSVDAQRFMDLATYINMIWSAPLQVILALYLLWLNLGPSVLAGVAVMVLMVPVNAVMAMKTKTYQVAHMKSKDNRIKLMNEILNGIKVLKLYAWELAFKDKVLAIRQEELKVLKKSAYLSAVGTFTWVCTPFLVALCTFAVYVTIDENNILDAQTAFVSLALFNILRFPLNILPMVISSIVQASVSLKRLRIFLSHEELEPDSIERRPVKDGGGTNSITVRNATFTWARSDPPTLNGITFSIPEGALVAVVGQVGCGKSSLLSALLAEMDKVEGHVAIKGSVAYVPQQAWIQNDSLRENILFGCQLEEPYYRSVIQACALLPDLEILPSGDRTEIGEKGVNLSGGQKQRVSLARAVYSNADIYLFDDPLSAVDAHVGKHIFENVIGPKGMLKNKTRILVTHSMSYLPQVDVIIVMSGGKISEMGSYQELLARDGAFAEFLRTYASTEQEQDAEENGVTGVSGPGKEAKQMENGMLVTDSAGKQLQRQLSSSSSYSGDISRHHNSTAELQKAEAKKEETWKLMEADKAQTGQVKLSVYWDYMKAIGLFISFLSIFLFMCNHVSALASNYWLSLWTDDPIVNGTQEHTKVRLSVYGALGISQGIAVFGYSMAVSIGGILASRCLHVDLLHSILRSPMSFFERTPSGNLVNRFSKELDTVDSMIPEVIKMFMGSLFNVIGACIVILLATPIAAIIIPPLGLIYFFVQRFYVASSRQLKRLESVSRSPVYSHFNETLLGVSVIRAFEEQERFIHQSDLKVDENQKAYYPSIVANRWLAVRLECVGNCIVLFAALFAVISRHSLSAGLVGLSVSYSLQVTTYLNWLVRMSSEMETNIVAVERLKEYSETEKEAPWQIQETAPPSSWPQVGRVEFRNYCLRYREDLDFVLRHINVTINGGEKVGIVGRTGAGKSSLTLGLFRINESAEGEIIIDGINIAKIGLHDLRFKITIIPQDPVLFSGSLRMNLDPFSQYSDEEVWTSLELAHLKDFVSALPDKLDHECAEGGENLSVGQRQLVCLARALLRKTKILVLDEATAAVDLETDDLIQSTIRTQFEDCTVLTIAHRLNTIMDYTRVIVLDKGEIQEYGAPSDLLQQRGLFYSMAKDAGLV

inhibition at 1 h, 10 µM [%]	SMILES
> 20	CC(C)Nc1cc(Nc2ccc(C#N)cc2)nc(-c2ccccc2)n1
> 20	CCCNc1cc(Nc2ccc(C#N)cc2)nc(-c2ccccc2)n1

Molecular target: T1, Broad substrate specificity ATP-binding cassette transporter ABCG2 (Homo sapiens, UniProt Q9UNQ0)
T1 sequence (Q9UNQ0 whole entry): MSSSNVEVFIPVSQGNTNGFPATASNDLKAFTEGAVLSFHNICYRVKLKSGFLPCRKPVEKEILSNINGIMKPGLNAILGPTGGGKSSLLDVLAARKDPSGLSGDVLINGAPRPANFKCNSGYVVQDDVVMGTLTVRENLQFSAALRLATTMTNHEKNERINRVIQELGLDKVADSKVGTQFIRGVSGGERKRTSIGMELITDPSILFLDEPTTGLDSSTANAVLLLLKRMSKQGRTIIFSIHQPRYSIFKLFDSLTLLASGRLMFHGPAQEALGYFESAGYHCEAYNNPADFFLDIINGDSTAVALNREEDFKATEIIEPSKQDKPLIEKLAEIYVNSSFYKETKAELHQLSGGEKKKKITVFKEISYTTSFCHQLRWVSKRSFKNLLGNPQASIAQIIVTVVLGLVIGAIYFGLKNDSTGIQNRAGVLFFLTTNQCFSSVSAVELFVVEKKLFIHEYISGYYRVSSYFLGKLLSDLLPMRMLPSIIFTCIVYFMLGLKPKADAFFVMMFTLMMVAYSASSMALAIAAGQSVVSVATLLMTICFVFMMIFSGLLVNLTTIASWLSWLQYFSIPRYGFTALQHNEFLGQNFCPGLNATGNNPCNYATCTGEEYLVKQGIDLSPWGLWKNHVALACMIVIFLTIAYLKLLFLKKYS
Assay: Inhibition of ABCG2 (unknown origin) expressed in MDCK-II cells assessed as reduction in pheophorbide A efflux measured after 2 hrs by flow cytometry
Format: cell-based
Conditions: not given
How it was run: (§2)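 Pheophorbide A accumulation in MDCK II BCRP cells, about 45,000 cells/well in Krebs-HEPES buffer pH 7.4. Compound dilutions were prepared at 0.316–100 µM, and 20 µL of 5 µM pheophorbide A was added. Incubated 2 h at 37 °C, 5% CO2. Fluorescence read by flow cytometry (ex 488 nm, em 695/50 nm). IC50 and Imax are mean ± SEM of at least three independent experiments.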

SMILES	IC50 [µM]
N#Cc1ccc(Nc2cc(Nc3ccccc3)nc(-c3ccccc3)n2)cc1	0.169
N#Cc1ccc(Nc2cc(NCc3ccncc3)nc(-c3ccccc3)n2)cc1	0.435
N#Cc1ccc(Nc2cc(Nc3ccccc3O)nc(-c3ccccc3)n2)cc1	0.223
N#Cc1ccc(Nc2cc(NCc3ccccc3)nc(-c3ccccc3)n2)cc1	0.283

Continued, values first:

IC50 [µM]	SMILES
0.189	Cc1cc(Nc2ccc(C#N)cc2)nc(-c2ccccc2)n1
0.763	CC(C)Nc1cc(Nc2ccc(C#N)cc2)nc(-c2ccccc2)n1
0.5	CCCCNc1cc(Nc2ccc(C#N)cc2)nc(-c2ccccc2)n1
0.189	N#Cc1ccc(Nc2ccnc(-c3ccccc3)n2)cc1
0.293	CCCNc1cc(Nc2ccc(C#N)cc2)nc(-c2ccccc2)n1

System: not listed separately
Assay: Cytotoxicity against ABCG2 overexpressing MDCK-II cells assessed as reduction in cell viability measured after 72 hrs by MTT assay
Format: ADME, cell-based, Canis lupus familiaris
Conditions: dog
How it was run: as §1

SMILES	GI50 at 72 h [µM]
N#Cc1ccc(Nc2cc(Nc3ccccc3)nc(-c3ccccc3)n2)cc1	4.05
CC(C)Nc1cc(Nc2ccc(C#N)cc2)nc(-c2ccccc2)n1	5.06
CCCCNc1cc(Nc2ccc(C#N)cc2)nc(-c2ccccc2)n1	6.08
N#Cc1ccc(Nc2cc(NCc3ccncc3)nc(-c3ccccc3)n2)cc1	10
N#Cc1ccc(Nc2cc(Nc3ccccc3O)nc(-c3ccccc3)n2)cc1	4.61
CCCNc1cc(Nc2ccc(C#N)cc2)nc(-c2ccccc2)n1	6.56
N#Cc1ccc(Nc2cc(NCc3ccccc3)nc(-c3ccccc3)n2)cc1	10.7

System: not listed separately
Assay: Cytotoxicity against ABCB1 over expressing human A2780 cells assessed as reduction in cell viability measured after 72 hrs by MTT assay
Format: ADME, cell-based
Conditions: in the assay text read “human A2780 cells” for “ABCB1 over expressing human A2780 cells”
How it was run: as §1

SMILES	GI50 at 72 h [µM]
N#Cc1ccc(Nc2cc(Nc3ccccc3O)nc(-c3ccccc3)n2)cc1	9.07

System: not listed separately
Assay: Cytotoxicity against ABCB1 over expressing human A2780 ADR cells assessed as reduction in cell viability measured after 72 hrs by MTT assay
Format: ADME, cell-based
Conditions: ABCB1 overexpressing A2780 ADR cells
How it was run: as §1

SMILES	GI50 at 72 h [µM]
CC(C)Nc1cc(Nc2ccc(C#N)cc2)nc(-c2ccccc2)n1	8.09
N#Cc1ccc(Nc2cc(Nc3ccccc3O)nc(-c3ccccc3)n2)cc1	9.96
CCCNc1cc(Nc2ccc(C#N)cc2)nc(-c2ccccc2)n1	12.3

Molecular target: ABCB1 (Homo sapiens, UniProt P08183)
Assay: Inhibition of ABCB1 (unknown origin) expressed in human A2780 ADR cells assessed as reduction in calcein AM efflux at 10 uM preincubated for 30 mins followed by calcein AM addition and measured at 60 secs interval for 1 hr by fluorescence assay relative to control
Format: cell-based
Conditions: A2780 ADR cells expressing ABCB1, probe calcein AM, time 90 min
How it was run: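 Calcein AM accumulation in A2780/ADR cells (30,000/well, Krebs-HEPES buffer pH 7.4). Cells preincubated with compound 30 min at 37 °C, 5% CO2. Screening at 10 µM.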

Chain of ABCB1 (Homo sapiens, UniProt P08183) (P08183 whole entry): as the sequence (P08183 whole entry) above

SMILES	inhibition at 1 h, 10 µM [%]
N#Cc1ccc(Nc2cc(Nc3ccccc3)nc(-c3ccccc3)n2)cc1	> 20
N#Cc1ccc(Nc2cc(NCc3ccncc3)nc(-c3ccccc3)n2)cc1	> 20
N#Cc1ccc(Nc2cc(Nc3ccccc3O)nc(-c3ccccc3)n2)cc1	> 20
N#Cc1ccc(Nc2cc(NCc3ccccc3)nc(-c3ccccc3)n2)cc1	> 20

The next lines start with the values.

inhibition at 1 h, 10 µM [%]	SMILES
> 20	CC(C)Nc1cc(Nc2ccc(C#N)cc2)nc(-c2ccccc2)n1
> 20	CCCCNc1cc(Nc2ccc(C#N)cc2)nc(-c2ccccc2)n1
> 20	CCCNc1cc(Nc2ccc(C#N)cc2)nc(-c2ccccc2)n1

System: ABCG2
Assay: Therapeutic index, ratio of GI50 for cytotoxicity against ABCG2 overexpressing MDCK-II cells to IC50 for inhibition of ABCG2 (unknown origin) expressed in MDCK-II cells
Conditions: dog

SMILES	selectivity ratio
N#Cc1ccc(Nc2cc(Nc3ccccc3)nc(-c3ccccc3)n2)cc1	24
CCCCNc1cc(Nc2ccc(C#N)cc2)nc(-c2ccccc2)n1	12.2
N#Cc1ccc(Nc2cc(NCc3ccncc3)nc(-c3ccccc3)n2)cc1	23.1
N#Cc1ccc(Nc2cc(Nc3ccccc3O)nc(-c3ccccc3)n2)cc1	20.7
N#Cc1ccc(Nc2cc(NCc3ccccc3)nc(-c3ccccc3)n2)cc1	38

Molecular target: T2, ABCG2 (Homo sapiens, UniProt Q9UNQ0)
T2 sequence (Q9UNQ0 whole entry): T1 sequence (Q9UNQ0 whole entry)
Assay: Inhibition of ABCG2 (unknown origin) expressed in MDCK-II cells assessed as reduction in pheophorbide A efflux measured after 2 hrs by flow cytometry relative to Ko143
Format: cell-based
Conditions: MDCK-II cells expressing ABCG2, probe pheophorbide A, read-out: Imax
How it was run: as §2

SMILES	Emax at 2 h [%]
N#Cc1ccc(Nc2cc(Nc3ccccc3)nc(-c3ccccc3)n2)cc1	84
N#Cc1ccc(Nc2cc(NCc3ccncc3)nc(-c3ccccc3)n2)cc1	78
N#Cc1ccc(Nc2cc(Nc3ccccc3O)nc(-c3ccccc3)n2)cc1	86
N#Cc1ccc(Nc2cc(NCc3ccccc3)nc(-c3ccccc3)n2)cc1	99

Second part, the compound after the results:

Emax at 2 h [%]	SMILES
87	Cc1cc(Nc2ccc(C#N)cc2)nc(-c2ccccc2)n1
101	CC(C)Nc1cc(Nc2ccc(C#N)cc2)nc(-c2ccccc2)n1
73	CCCCNc1cc(Nc2ccc(C#N)cc2)nc(-c2ccccc2)n1
89	CCCNc1cc(Nc2ccc(C#N)cc2)nc(-c2ccccc2)n1

System: ABCB1
Assay: Therapeutic index, ratio of GI50 for cytotoxicity against ABCB1 over expressing human A2780 ADR cells to IC50 for inhibition of ABCB1 (unknown origin) expressed in human A2780 ADR cells
Conditions: ABCB1 overexpressing A2780 ADR cells

SMILES	selectivity ratio
N#Cc1ccc(Nc2cc(Nc3ccccc3O)nc(-c3ccccc3)n2)cc1	3.34

System: not listed separately
Assay: Cytotoxicity against wild-type MDCK-II cells assessed as reduction in cell viability measured after 72 hrs by MTT assay
Format: cell-based, Canis lupus familiaris
Conditions: dog
How it was run: as §1

SMILES	GI50 at 72 h [µM]
N#Cc1ccc(Nc2cc(Nc3ccccc3)nc(-c3ccccc3)n2)cc1	4.95
CC(C)Nc1cc(Nc2ccc(C#N)cc2)nc(-c2ccccc2)n1	5.58
CCCCNc1cc(Nc2ccc(C#N)cc2)nc(-c2ccccc2)n1	8.32
N#Cc1ccc(Nc2cc(NCc3ccncc3)nc(-c3ccccc3)n2)cc1	10.7
N#Cc1ccc(Nc2cc(Nc3ccccc3O)nc(-c3ccccc3)n2)cc1	4.23
CCCNc1cc(Nc2ccc(C#N)cc2)nc(-c2ccccc2)n1	8.34
N#Cc1ccc(Nc2cc(NCc3ccccc3)nc(-c3ccccc3)n2)cc1	4.19
CCc1c2c(nc3ccc(O)cc13)-c1cc3c(c(=O)n1C2)COC(=O)[C@]3(O)CC [7-ETHYL-10-HYDROXYCAMPTOTHECIN]	0.139

System: not listed separately
Assay: Cytotoxicity against human A2780 cells assessed as reduction in cell viability measured after 72 hrs by MTT assay
Conditions: not given

SMILES	GI50 at 72 h [µM]
CC(C)Nc1cc(Nc2ccc(C#N)cc2)nc(-c2ccccc2)n1	13.3
CCCNc1cc(Nc2ccc(C#N)cc2)nc(-c2ccccc2)n1	15.1
